This is an account of results in PMC5087331 (Journal of Medicinal Chemistry, 2016).

For assay [1], the target named is FimH lectin domain (FimHL) (Escherichia coli, UniProt P08191). Kind of assay: Differential scanning fluorimetry. Format: binding. To be noted: isothermal shift melting point assay. In outline: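 FimH lectin domain (FimHL) at 10 μM, heated with or without 100 μM mannoside. Melting temperature measured by differential scanning fluorimetry. Value is the shift in melting temperature relative to protein without mannoside.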
Chain of FimH lectin domain (FimHL) (P08191 22-179): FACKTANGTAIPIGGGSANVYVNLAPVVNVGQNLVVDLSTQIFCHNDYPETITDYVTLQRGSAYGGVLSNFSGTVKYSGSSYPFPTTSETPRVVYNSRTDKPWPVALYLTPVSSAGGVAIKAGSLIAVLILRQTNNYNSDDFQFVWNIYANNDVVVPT
On the technique in general: Differential scanning fluorimetry follows unfolding on heating by fluorescence.

In assay [2] the test system is UTI89KAN (UPEC). The assay can be described thus: Prophylactic treatment of acute urinary tract infection in mice. The assay is classed as in vivo, C3H/HeN female mice. Particulars: 25 mg/kg PO 30 min prior to UPEC infection, bacterial titers 6 h postinfection. In outline: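 6–8-week female C3H/HeN mice were dosed orally with 25 mg/kg test compound in 10% cyclodextrin. After 30 min they were inoculated transurethrally under isoflurane with 1–2 × 10^7 UTI89KAN (grown 2 × 24 h static in LB, 37 °C; washed, in PBS). At 6 h, bladders were homogenised and plated on LB + 50 μg/mL kanamycin. Geometric means from ≥2 experiments; Mann–Whitney versus vehicle.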

Assay [3] relates to UTI89KAN (UPEC). The assay can be described thus: Treatment of chronic urinary tract infection in mice. The assay is classed as in vivo, C3H/HeN female mice. To be noted: chronic UTI. The procedure, abridged:
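Female C3H/HeN mice were infected transurethrally with 1–2 × 10^8 UTI89KAN. Urine titers were taken on day 12, and mice with ≥10^5 were counted as chronic. At 2 weeks they received oral test compound (25 or 50 mg/kg) in 100 μL 10% cyclodextrin. Bladders were harvested at set times after dosing and plated on kanamycin LB. Geometric means; Mann–Whitney versus vehicle or 0 h.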

In assay [4] the test system is clinical E. coli strain UTI89. Kind of assay: Hemagglutination inhibition. Format: cell-based, Escherichia coli.
The mark [5] stands for this setting: 25 mg/kg oral, 12 h post treatment.

Turning to `COC(=O)c1cccc(-c2ccc(S[C@H]3O[C@H](CO)[C@@H](O)[C@H](O)[C@@H]3O)cc2)c1` [compound 3, 4′-(α-D-Mannopyranosylthio)-[1,1′biphenyl]-3-carboxylic Acid Methyl Ester], in assay [1], the “binding affinity to FimH relative to 1” value was “equivalent binding affinity to FimH”.

`COC(=O)c1cccc(-c2ccc(N[C@H]3O[C@H](CO)[C@@H](O)[C@H](O)[C@@H]3O)cc2)c1` [compound 2, 4′-(α-D-Mannopyranosylamino)-[1,1′biphenyl]-3-carboxylic Acid Methyl Ester]: the “binding affinity to FimH relative to 1” value in assay [1] is recorded as “equivalent binding affinity to FimH”.

Take `CNC(=O)c1cccc(-c2ccc(O[C@H]3O[C@H](COP(=O)(O)O)[C@@H](O)[C@H](O)[C@@H]3O)c(C)c2)c1` [23b, 4′-(6-Dihydrogen Phosphate-α-D-mannopyranosyloxy)-N,3′-dimethyl-[1,1′biphenyl]-3-carboxamide]: the “efficacy compared to 23 as prophylaxis therapy” value in assay [2] was “improved efficacy compared to 23”. As to `CNC(=O)c1cc(C(=O)NC)cc(-c2ccc(O[C@H]3O[C@H](CO)[C@@H](O)[C@H](O)[C@@H]3O)c(C)c2)c1` [compound 24], in assay [3] (setting [5]), the “change in bladder burdens compared to vehicle” value (“change in bladder burdens” below) is listed as “noticeable, but not significant, decrease in bladder burdens”. Besides, in assay [3] (50 mg/kg oral), the “bladder burden at 6 h” value was 10^4 CFUs and the “bladder burden at 12 hours (geometric mean)” value is 10^5. The “bladder burden 2 h postdosing” value in assay [3] (50 mg/kg oral, from 10^7 CFUs at 0 h) is listed as “approximately 10^5 CFUs”. Moreover, the “fold more potent than 23 in HA assay” value in assay [4] (comparator 23) was found to be 4 fold.

In the case of `CNC(=O)c1cccc(-c2ccc(C[C@H]3O[C@H](CO)[C@@H](O)[C@H](O)[C@@H]3O)c(C)c2)c1` [compound 22, 4′-[(α-D-Mannopyranosyl)methyl]-N,3′-dimethyl-[1,1′biphenyl]-3-carboxamide], in assay [4] (comparator 23), the “fold decrease in activity relative to 23” value is recorded as 30 fold. Take `CNC(=O)c1cccc(-c2ccc(O[C@H]3O[C@H](COC(=O)CN(C)C)[C@@H](O)[C@H](O)[C@@H]3O)c(C)c2)c1` [23c, 4′-[6-O-(N,N-Dimethylaminoacetyl)-α-D-mannopyranosyloxy]-N,3′-dimethyl-[1,1′biphenyl]-3-carboxamide]: the “efficacy compared to 23 as prophylaxis therapy” value in assay [2] was “did not show enhanced efficacy”. Consider `CNC(=O)c1cccc(-c2ccc([C@H](O)[C@H]3O[C@H](CO)[C@@H](O)[C@H](O)[C@@H]3O)cc2)c1` [6S, 4′-[(α-D-Mannopyranosyl)-(S)-hydroxymethyl]-N-methyl-[1,1′biphenyl]-3-carboxamide], for which the “fold less potency in the HA assay than 5” value in assay [4] (comparator 5) is 25 fold. In the case of `CNC(=O)c1cccc(-c2ccc([C@@H](O)[C@H]3O[C@H](CO)[C@@H](O)[C@H](O)[C@@H]3O)c(C)c2)c1` [21R, 4′-[(α-D-Mannopyranosyl)-(R)-hydroxymethyl]-N,3′-dimethyl-[1,1′biphenyl]-3-carboxamide], in assay [3] (setting [5]), the “bladder burdens relative to untreated mice” value is “three logs lower”; the “change in bladder burdens” value was “dramatic and significant decrease in CFUs”. In the case of `CNC(=O)c1cccc(-c2ccc(O[C@H]3O[C@H](COC(C)=O)[C@@H](OC(C)=O)[C@H](OC(C)=O)[C@@H]3OC(C)=O)c(C)c2)c1` [23a, 4′-(2,3,4,6-Tetra-O-acetyl-α-D-mannopyranosyloxy)-N,3′-dimethyl-[1,1′biphenyl]-3-carboxamide], the “change in bladder burdens” value in assay [3] (setting [5]) is “similar, but statistically significant, decrease in bladder burdens”. Further, the “efficacy compared to 23 as prophylaxis therapy” value in assay [2] is recorded as “improved efficacy compared to 23”.
